Measured values published in ChEMBL document CHEMBL1154274, “Oligomeric formylpeptide activity on human neutrophils” (2009).
Active and inactive are the calls of the source. No cut-off for these calls is given here.

Assays:
[1] = Activation of cellular function of cytochalasin B-pretreated human neutrophils assessed as maximal induction of lysozyme release at 10 uM after 15 mins by microplate-based assay; type: functional, cell-based; conditions: Neutrophil
Procedure, shortened: (§1)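 Neutrophils from heparinized peripheral blood of fasting healthy donors (dextran sedimentation, Ficoll-Paque, hypotonic NH4Cl lysis), resuspended in KRPG pH 7.4 with 1 mM MgCl2 and CaCl2. Pre-incubated with cytochalasin B for 15 min at 37 °C, then given peptide (final 10^-10 to 10^-4 M) for 15 min at 37 °C. After centrifugation, lysozyme was read by Micrococcus lysodeikticus lysis rate at 465 nm, as net % of Triton X-100 total. Five experiments, duplicate.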

[2] = Activation of cellular function of cytochalasin B-pretreated human neutrophils assessed as induction of lysozyme release at 1 uM after 15 mins by microplate-based assay; type: functional, cell-based; conditions: Neutrophil; procedure, shortened: as §1
[3] = Activation of cellular function of cytochalasin B-pretreated human neutrophils assessed as induction of superoxide anion production at 10 uM by microplate-based assay; type: functional, cell-based; conditions: Neutrophil
Procedure, shortened: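 Microplate ferricytochrome c reduction, superoxide dismutase-inhibitable, in KRPG. Wells held 4 × 10^5 neutrophils and 100 nmol cytochrome c. Cells were pre-incubated with cytochalasin B for 5 min. Peptide (10^-10 to 10^-4 M) was added at zero time at 37 °C. A550 minus A468 was converted to nmol O2− using ε 18.5 mM^-1 cm^-1. Five experiments, duplicate.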

[4] = test system: Neutrophil; experiment: Ratio of compound to fMLP-OMe potency for induction of chemotactic activity in human neutrophils; type: functional
[5] = Activation of cellular function of human neutrophils assessed as induction of chemotactic activity at 0.01 uM; type: functional, cell-based; conditions: Neutrophil
Procedure, shortened: (§2)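 48-well microchemotaxis chamber with peptide in the lower compartment, diluted from 10^-2 M DMSO stock into KRPG with 1 mg/mL BSA; tested 10^-12 to 10^-5 M. Filter migration was scored by the leading-front method. Chemotactic index = (migration to attractant − migration to buffer)/migration to buffer. Five experiments, duplicate.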

[6] = Activation of cellular function of human neutrophils assessed as chemotactic index at 0.01 uM; type: functional, cell-based; conditions: Neutrophil; procedure, shortened: as §2
[7] = Activation of cellular function of human neutrophils assessed as chemotactic index at 0.000001 to 10 uM; type: functional, cell-based; conditions: Neutrophil; procedure, shortened: as §2

| Structure (SMILES) | Activity [1] | Efficacy [2] [%] | Activity [3] | Ratio [4] | Activity [5] | Ratio [6] | Ratio [7] |
| --- | --- | --- | --- | --- | --- | --- | --- |
| COC(=O)[C@H](CCCCN[C@@H](Cc1ccccc1)C(=O)N[C@@H](CC(C)C)C(=O)N[C@H](C=O)CCSC)NC(=O)[C@H](Cc1ccccc1)NC(=O)[C@H](CC(C)C)NC(=O)[C@H](CCSC)NC=O | Active | 40 | Active | 10 | Active |  |  |
| COC(=O)[C@H](Cc1ccccc1)NC(=O)[C@H](CC(C)C)NC(=O)[C@H](CCSC)NC=O |  | 60 |  |  |  | 1.05 | 1.05 |
| COC(=O)[C@H](CCCCN[C@@H](Cc1ccccc1)C(=O)N[C@@H](CC(C)C)C(=O)N[C@H](C=O)CCSC)NC(=O)[C@H](CCCCN[C@@H](Cc1ccccc1)C(=O)N[C@@H](CC(C)C)C(=O)N[C@H](C=O)CCSC)NC(=O)[C@H](Cc1ccccc1)NC(=O)[C@H](CC(C)C)NC(=O)[C@H](CCSC)NC=O | Active | 40 | Active | 10 | Active | 0.9 | 0.95 |
| COC(=O)C[C@H](NCCCC[C@H](NC(=O)[C@H](Cc1ccccc1)NC(=O)[C@H](CC(C)C)NC(=O)[C@H](CCSC)NC=O)C(=O)OC)C(=O)N[C@@H](Cc1ccccc1)C(=O)N[C@@H](CC(C)C)C(=O)N[C@H](C=O)CCSC | Active | 20 | Active | 10 | Active | 0.9 | 0.95 |
